Data from the RNAGym collection of RNA variant scans (doi:10.1126/science.aae0568).
Fewer inactive variants are shown than the library holds.

B1: tRNA (parent)
chain: GUUCCGUUGGCGUAAUGGUAACGCGUCUCCCUCCUAAGGAGAAGACUGCGGGUUCGAGUCCCGUACGGAACG

Variants of: B1
Assay: yeast fitness relative to wild type (ratio to wild type); higher = fitter; tRNA-Arg(CCU), competitive growth, 37 C, YPD
Summary of the method: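 Changes in genotype frequencies gave Darwinian fitness relative to wild type. Frequencies were read by 100-nucleotide paired-end sequencing of gene amplicons before and after pooled Saccharomyces cerevisiae strains, carrying tRNA-Arg(CCU) gene variants at the native locus, were competed in YPD at 37°C for 24 hours in six replicates. A genotype was kept only with ≥ 100 starting reads, and estimates < 0.5 were set to 0.5.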

| Variant | yeast fitness |
| --- | --- |
| C5U U26G C49G | ≤ 0.5 |
| G6A C11U A70C | 0.578 |
| C5U U26C G50C G51C G56C G67A | ≤ 0.5 |
| G6A A45U | 0.942 |
| C5U U19G G23A | ≤ 0.5 |
| C5U U32C C49U A57C | ≤ 0.5 |
| G6A A15G C30A G67A | ≤ 0.5 |
| G6A A45U G51A | ≤ 0.5 |
| G6A A14C A37U A57C G67U | ≤ 0.5 |
| C5U U26A A65G | 0.739 |
| G6A A20G A36G C49G C61A | ≤ 0.5 |
| C5U U32C G39A | 0.584 |
| G6A C11U A40G | ≤ 0.5 |
| G6A C11U U26A C33A A43G | ≤ 0.5 |
| C5U U35C A45U C61G | ≤ 0.5 |
| C5U U13G C22A C29U C31A U59A C62U | ≤ 0.5 |
| C5U U16A C34A | ≤ 0.5 |
| C5U U19A A40C C49G C55G A69U | ≤ 0.5 |
| G6A C11G A21G C24A G52A C60A A69G | ≤ 0.5 |
| G6A A20U A21G C61U | ≤ 0.5 |
| G6A A15C C33G A36C | ≤ 0.5 |
| G6A A14G C33A | ≤ 0.5 |
| G6A A21G U35C A70C | ≤ 0.5 |
| G6A A45U C49U | 0.564 |

| Variant | yeast fitness |
| --- | --- |
| G6A C22A C31U G68C | 0.709 |
| G6A C11A A14C U19C U32A U35C A42C | ≤ 0.5 |
| G6A A15C A36C A42U C55G C61U | ≤ 0.5 |
| G6A A20G C31G C46U | 0.58 |
| G6A A15U C27A A65C A69C | ≤ 0.5 |
| C5U U16C A20G C29A | ≤ 0.5 |
| G6A C11G U35A A37U U53A A65G | ≤ 0.5 |
| G6A A36G G48A | 0.59 |
| G6A C11A A45U U59G | ≤ 0.5 |
| C5U U16C C30A C31U | ≤ 0.5 |
| G6A A21U | 0.659 |
| G6A A21C | 0.84 |
| G6A A40U A69C | 0.581 |
| C5U U32C A37C C60U G67A | 0.572 |
| G6A A21C A43U | 0.528 |
| G6A C22G A42C C62U | ≤ 0.5 |
| G6A A14U C30U A69U | ≤ 0.5 |
| C5U U28A G41A A70U | ≤ 0.5 |
| C5U U19G A21U C29G C61G | ≤ 0.5 |
| G6A A15C C27G G44C C49A U64A | 0.538 |
| G6A A14U G48A | 0.547 |
| G6A A37G U53G | ≤ 0.5 |
| G6A A42C G48A C62U | 0.698 |
| G6A A20G C24U A40G A43G | ≤ 0.5 |

| Variant | yeast fitness |
| --- | --- |
| G6A C11A C24G A42U | ≤ 0.5 |
| G6A A14G A15G A20C U64A G67A | ≤ 0.5 |
| G6A C11U G68C | 0.54 |
| G6A C11A A36C C61G C62A A69C | ≤ 0.5 |
| C5U U16G A65C | 0.612 |
| G6A A15C C60A C62U | ≤ 0.5 |
| G6A A14U C66U | ≤ 0.5 |
| G6A A40C | 0.967 |
| G6A A15C C29A C66U | ≤ 0.5 |
| C5U U16G G58C | 0.576 |
| G6A C22A U35A C49G G63C | ≤ 0.5 |
| G6A A20C A65U | 0.699 |
| G6A A20C A65G | 0.672 |
| G6A A37C A65C A70C | ≤ 0.5 |
| G6A A43G U59C | 0.595 |
| G6A A45G A70C | 0.856 |
| G6A C22G C31U | 0.771 |
| G6A A37U C55G C66U | ≤ 0.5 |
| C5U U13C G39C A45G | ≤ 0.5 |
| G6A C11U C34G G58A | 0.724 |
| C5U U16C A20G A40G A43G G67C | ≤ 0.5 |
| G6A A36U A40G G44U U54C | ≤ 0.5 |
| G6A C11U C30U G67A | ≤ 0.5 |
| G6A A15C G51A A57U G68A | ≤ 0.5 |

| Variant | yeast fitness |
| --- | --- |
| G6A A14C A20G A42U G56A G63C | ≤ 0.5 |
| G6A C22G G44C A70C | ≤ 0.5 |
| G6A A15C C33U G39C C62G G68C | ≤ 0.5 |
| C5U U28A C34U C61U | ≤ 0.5 |
| G6A A15G C30U A69U | ≤ 0.5 |
| G6A A15G U19C C22A | ≤ 0.5 |
| G6A A20G C29A A70U | ≤ 0.5 |
| C5U U16G C34U A40G A43G C62A A69C | 0.565 |
| G6A A15G C46A A69U | ≤ 0.5 |
| G6A A14G G18A A42C | 0.618 |
| G6A A21U A45U G48C A57C G67U | ≤ 0.5 |
| C5U U47C U54C C55G | ≤ 0.5 |
| G6A A14G A36G A45U | 0.574 |
| C5U U16A G38A A42G | ≤ 0.5 |
| G6A A20G C30U C55U | ≤ 0.5 |
| C5U U13C C30U A40G C55A G63C A65C | ≤ 0.5 |
| G6A A14U G23A C29G C46A C55G G68A A70C | ≤ 0.5 |
| C5U U19A G25C C29A A43U | ≤ 0.5 |
| C5U U28A G67A | 0.545 |
| C5U U16G G51C A57C | ≤ 0.5 |
| C5U U28G C49A | ≤ 0.5 |
| C5U U16A G23A C49U | ≤ 0.5 |
| C5U U47A C49U A69U | ≤ 0.5 |
| G6A A21G G58C U59C | 0.661 |

| Variant | yeast fitness |
| --- | --- |
| G6A A15G U54C | ≤ 0.5 |
| G6A A37U | 0.64 |
| G6A A21G A37C A57C | ≤ 0.5 |
| C5U U13C C24G U26C A37G U54G | ≤ 0.5 |
| C5U U16C A40G A43G G67C | ≤ 0.5 |
| G6A A21U C33U | 0.525 |
| G6A A21C U47A G58A A65C | ≤ 0.5 |
| G6A A21G U32C U59G C66U A70C | ≤ 0.5 |
| C5U U19G C66A | 0.531 |
| C5U U16C C29A | 0.522 |
| G6A C11U C22G U47A C60U | ≤ 0.5 |
| G6A C11A C66A | ≤ 0.5 |
| C5U U13C U19A A21U C24A U54C U59C C66G | ≤ 0.5 |
| C5U U28G A42C | ≤ 0.5 |
| G6A A20G A37G G50A | ≤ 0.5 |
| C5U U13C U26A | 0.722 |
| C5U U26A C66U | 0.792 |
| G6A C11U C24U | ≤ 0.5 |
| G6A A14U C29A C49A | ≤ 0.5 |
| G6A C11U U13C A43G G52A G67A | ≤ 0.5 |
| G6A A40U A43C | 0.766 |
| C5U U26A G68C | 0.663 |
| G6A A14U C55U C61A | ≤ 0.5 |
| G6A A20U A42G | ≤ 0.5 |

| Variant | yeast fitness |
| --- | --- |
| C5U U19C A21U C31U A42G A43U A65C | ≤ 0.5 |
| G6A A20U U53A G58A | 0.538 |
| G6A A15C G23U | ≤ 0.5 |
| C5U U59C | 0.946 |
| C5U U59A | 0.886 |
| G6A A20C C55U | 0.568 |
| G6A A20C C55A | 0.583 |
| C5U U26A U54C | 0.644 |
| C5U U28G A45C | 0.592 |
| C5U U59G C61G | 0.606 |
| C5U U19C C34U A70C | ≤ 0.5 |
| G6A A42U G58A | 0.634 |
| G6A A36G | 0.89 |
| G6A A36U | 0.604 |
| C5U U16G C24U | 0.776 |
| G6A A37U G56A A65C | 0.56 |
| G6A A15C C29U | ≤ 0.5 |
| G6A A14U C61A | ≤ 0.5 |
| G6A A65C A70U | 0.712 |
| G6A A45U A69U | 0.826 |
| G6A A70G | 0.928 |
| G6A A70U | 0.958 |
| G6A A70C | 0.863 |
| G6A A20U U26G C62U | ≤ 0.5 |

| Variant | yeast fitness |
| --- | --- |
| C5U U35C A43U A70G | ≤ 0.5 |
| C5U U26G A43C C62G G63A C66G A69G | 0.549 |
| G6A A45U A57C | ≤ 0.5 |
| C5U U28A G41A C66U | 0.542 |
| C5U U16C C22G C29G | ≤ 0.5 |
| G6A C11A G52U | ≤ 0.5 |
| C5U U32G C33G C55U | 0.621 |
| C5U U19G C46U A69C | ≤ 0.5 |
| G6A A15U G23A C33A U54A | ≤ 0.5 |
| G6A A20U C49U | 0.542 |
| G6A C11G C22G U54A | ≤ 0.5 |
| G6A A20C A70G | 0.718 |
| G6A A43U C46A | 0.649 |
| G6A A21G C55U G56A | ≤ 0.5 |
| G6A A21C U28A | ≤ 0.5 |
| G6A A14C A37U U54A | ≤ 0.5 |
| C5U U26A A69C | 0.78 |
| C5U U32A | 0.789 |
| C5U U32G | 0.669 |
| C5U U26A C33G C46U C55G C66A | 0.539 |
| G6A C22G C62G | ≤ 0.5 |
| G6A A14G G48C | ≤ 0.5 |
| C5U U13G C55U G67C | ≤ 0.5 |
